The subject of assay [1] is Pseudomonas aeruginosa. Nature of the assay: Inhibition of MDH in Pseudomonas aeruginosa biofilm after 48 hrs by UV-spectrophotometry. Summed up:
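MDH in biofilm read as the change in absorbance of the reaction mixture at 340 nm, relative to untreated controls; mean ± standard deviation.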

Assay [2] relates to Pseudomonas aeruginosa. Description: Antibiofilm activity against Pseudomonas aeruginosa at 50 ug/ml after 24 hrs by microplate reader analysis. In kind it is functional.
Assay [3] relates to Pseudomonas aeruginosa. Description: Antibiofilm activity against Pseudomonas aeruginosa after 24 hrs by microplate reader analysis. Type of assay: functional, organism-based. Summed up:
(§1)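 IC50 for growth and biofilm formation found by serial dilution to the concentration giving 50% inhibition.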

The test system of assay [4] is Pseudomonas aeruginosa. Description: Antibacterial activity against Pseudomonas aeruginosa assessed as growth inhibition after 24 hrs by microplate reader analysis. Type of assay: functional, organism-based. Summed up:
as §1

In assay [5] the test system is Pseudomonas aeruginosa. Description: Antibacterial activity against Pseudomonas aeruginosa assessed as growth inhibition at 50 ug/ml after 24 hrs by microplate reader analysis. As to conditions: read-out: GI. Type of assay: functional.
Assay [6] relates to Pseudomonas aeruginosa. Nature of the assay: Reduction of extracellular DNA in Pseudomonas aeruginosa biofilm after 48 hrs by UV-spectrophotometry. In kind it is functional, organism-based. Summed up:
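eDNA measured as the change in absorbance of biofilm lysate at 260 nm versus untreated controls; mean ± standard deviation.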

Converted amounts (≈) assume the structure as drawn.

As to `CCOC(=O)C1=C(Nc2ccc(CC)cc2)C(=O)N(c2ccc(CC)cc2)C1C(=O)OCC` (stereo not drawn), the inhibition – broadly, the drop in the measured response relative to a control, in per cent – with Pseudomonas aeruginosa [1] was “Dose-dependent effect”. Further, in the assay with Pseudomonas aeruginosa [2], at 50 µg/mL the inhibition was 53.2%. Besides, the IC50 – broadly, the concentration at which inhibition is half-maximal – in the assay on Pseudomonas aeruginosa [3] was 47.4 µg/mL (≈ 105 µM); in the assay on Pseudomonas aeruginosa [4], 42.2 µg/mL (≈ 93.7 µM). The inhibition of growth at 50 µg/mL with Pseudomonas aeruginosa [5] worked out at 65.8%. Also, the Activity result with Pseudomonas aeruginosa [6] is “Dose-dependent effect”.
Take `CCOC(=O)C1=C(Nc2ccc(OCC)cc2)C(=O)N(c2ccc(OCC)cc2)C1C(=O)OCC` (stereo not drawn): in the assay on Pseudomonas aeruginosa [1], the inhibition entry was “Dose-dependent effect”. Further, in the assay with Pseudomonas aeruginosa [2], the inhibition at 50 µg/mL is 53.8%. Further, the IC50 with Pseudomonas aeruginosa [3] amounted to 48.4 µg/mL (≈ 100 µM); in the assay on Pseudomonas aeruginosa [4], 46.6 µg/mL (≈ 96.6 µM). Moreover, in the assay on Pseudomonas aeruginosa [5], the inhibition of growth at 50 µg/mL stood at 63.1%. Besides, the Activity result in the assay on Pseudomonas aeruginosa [6] was “Dose-dependent effect”.
As to `CC[C@H]1OC(=O)[C@H](C)[C@@H](O[C@H]2C[C@@](C)(OC)[C@@H](O)[C@H](C)O2)[C@H](C)[C@@H](O[C@@H]2O[C@H](C)C[C@H](N(C)C)[C@H]2O)[C@](C)(O)C[C@@H](C)C(=O)[C@H](C)[C@@H](O)[C@]1(C)O` [ERYTHROMYCIN], the inhibition result in the assay with Pseudomonas aeruginosa [1] was “Dose-dependent effect”. Moreover, in the assay with Pseudomonas aeruginosa [2], at 50 µg/mL the inhibition was 45.7%. Further, in the assay with Pseudomonas aeruginosa [4], the IC50 was 33.2 µg/mL (≈ 45.2 µM). In the assay on Pseudomonas aeruginosa [5], the inhibition of growth at 50 µg/mL worked out at 67.6%. Moreover, the Activity entry in the assay with Pseudomonas aeruginosa [6] was “Dose-dependent effect”.
Take `CCOC(=O)C1=C(Nc2ccccc2)C(=O)N(c2ccccc2)C1C(=O)OCC` (stereo not drawn): in the assay with Pseudomonas aeruginosa [2], the inhibition at 50 µg/mL came to 35.5%. Besides, the IC50 in the assay on Pseudomonas aeruginosa [4] was 50 µg/mL (≈ 127 µM). In addition, the inhibition of growth at 50 µg/mL in the assay with Pseudomonas aeruginosa [5] was found to be 50.4%.
Take `CCOC(=O)C1=C(Nc2cccc(C(=O)OCC)c2)C(=O)N(c2cccc(C(=O)OCC)c2)C1C(=O)OCC` (stereo not drawn): in the assay with Pseudomonas aeruginosa [2], testing at 50 µg/mL gave an inhibition of 42%. The inhibition of growth at 50 µg/mL with Pseudomonas aeruginosa [5] was found to be 15.4%.
Consider `CCOC(=O)C1=C(Nc2ccc(OC)cc2)C(=O)N(c2ccc(OC)cc2)C1C(=O)OCC` (stereo not drawn), for which the inhibition entry with Pseudomonas aeruginosa [1] was “Dose-dependent effect”. This molecule also returned an inhibition at 50 µg/mL in the assay on Pseudomonas aeruginosa [2] of 61.4%. Also, the IC50 was determined as 40.2 µg/mL (≈ 88.5 µM) with Pseudomonas aeruginosa [3] and 34.2 µg/mL (≈ 75.3 µM) in the assay with Pseudomonas aeruginosa [4]. In addition, the inhibition of growth at 50 µg/mL in the assay with Pseudomonas aeruginosa [5] was found to be 80.8%. Further, the Activity result with Pseudomonas aeruginosa [6] was “Dose-dependent effect”.
Molecule `CCOC(=O)C1=C(NC2CC2)C(=O)N(C2CC2)C1C(=O)OCC` (stereo not drawn) showed an inhibition at 50 µg/mL with Pseudomonas aeruginosa [2] of 11.8%. For the same molecule, in the assay on Pseudomonas aeruginosa [5], the inhibition of growth at 50 µg/mL came to 26.6%.
With `CCOC(=O)C1=C(Nc2ccc(Cl)cc2)C(=O)N(c2ccc(Cl)cc2)C1C(=O)OCC` (stereo not drawn), the inhibition at 50 µg/mL in the assay on Pseudomonas aeruginosa [2] was found to be 20.7%. The IC50 in the assay on Pseudomonas aeruginosa [4] is 41.6 µg/mL (≈ 89.8 µM). In addition, the inhibition of growth at 50 µg/mL in the assay on Pseudomonas aeruginosa [5] is 68.6%.
`CCOC(=O)C1=C(Nc2cc(C)cc(C)c2)C(=O)N(c2cc(C)cc(C)c2)C1C(=O)OCC` (stereo not drawn) had an inhibition at 50 µg/mL in the assay with Pseudomonas aeruginosa [2] of 28.9%. Moreover, in the assay with Pseudomonas aeruginosa [5], the inhibition of growth at 50 µg/mL turned out to be 32.5%.
The molecule `CCOC(=O)C1=C(Nc2cccc(C)c2)C(=O)N(c2cccc(C)c2)C1C(=O)OCC` (stereo not drawn) had an inhibition at 50 µg/mL in the assay on Pseudomonas aeruginosa [2] of 29.3%. Further, the IC50 in the assay on Pseudomonas aeruginosa [4] amounted to 48.4 µg/mL (≈ 115 µM). Also, in the assay with Pseudomonas aeruginosa [5], the inhibition of growth at 50 µg/mL stood at 55.5%.
For `CCOC(=O)C1=C(Nc2ccc(Br)cc2)C(=O)N(c2ccc(Br)cc2)C1C(=O)OCC` (stereo not drawn), the inhibition entry in the assay on Pseudomonas aeruginosa [1] is “Dose-dependent effect”. The same molecule came in with an inhibition at 50 µg/mL in the assay with Pseudomonas aeruginosa [2] of 65.4%. For the same molecule, the IC50 in the assay on Pseudomonas aeruginosa [3] came out at 39 µg/mL (≈ 70.6 µM); in the assay with Pseudomonas aeruginosa [4] it was 38.4 µg/mL (≈ 69.5 µM). Further, the inhibition of growth at 50 µg/mL in the assay with Pseudomonas aeruginosa [5] is 76.8%. For the same molecule, the Activity entry with Pseudomonas aeruginosa [6] was “Dose-dependent effect”.
For `CCOC(=O)C1=C(Nc2cccc(Cl)c2)C(=O)N(c2cccc(Cl)c2)C1C(=O)OCC` (stereo not drawn), the inhibition result with Pseudomonas aeruginosa [1] was “Dose-dependent effect”. Moreover, the inhibition at 50 µg/mL in the assay with Pseudomonas aeruginosa [2] was 70.2%. Further, the IC50 with Pseudomonas aeruginosa [3] stood at 28.8 µg/mL (≈ 62.2 µM); with Pseudomonas aeruginosa [4] it was 27.8 µg/mL (≈ 60 µM). The inhibition of growth at 50 µg/mL with Pseudomonas aeruginosa [5] came out at 83%. The Activity entry with Pseudomonas aeruginosa [6] is “Dose-dependent effect”.
Take `CCOC(=O)C1=C(Nc2ccc(C)cc2)C(=O)N(c2ccc(C)cc2)C1C(=O)OCC` (stereo not drawn): in the assay on Pseudomonas aeruginosa [2], 50 µg/mL produced 13.6% inhibition. Moreover, in the assay on Pseudomonas aeruginosa [5], the inhibition of growth at 50 µg/mL is 34%.
On to `CCOC(=O)C1=C(NC2CCC2)C(=O)N(C2CCC2)C1C(=O)OCC` (stereo not drawn), for which the inhibition at 50 µg/mL in the assay on Pseudomonas aeruginosa [2] amounted to 41.3%. The inhibition of growth at 50 µg/mL in the assay with Pseudomonas aeruginosa [5] came out at 40.9%.
For `CCOC(=O)C1=C(Nc2cccc(F)c2)C(=O)N(c2cccc(F)c2)C1C(=O)OCC` (stereo not drawn), in that order: 27.5% and 20.3%.
For `CCOC(=O)C1=C(Nc2ccc(C(=O)OCC)cc2)C(=O)N(c2ccc(C(=O)OCC)cc2)C1C(=O)OCC` (stereo not drawn), in that order: 37.8% and 44.7%.

For the origin of these results see ChEMBL document CHEMBL3351850, “Synthesis and anti-biofilm activities of dihydro-pyrrol-2-one derivatives on Pseudomonas aeruginosa” (Bioorg Med Chem Lett, 2015).
